# L major viab: Leishmania major promastigote growth inhibition, primary screen; Leishmania major promastigotes, resazurin fluorescence viability; inhibition, % at 10 µM; 200,000 tested, 9% active;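 further: promastigotes grown with compound for 44 hours at 28 °C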
# WT yeast gro inh: growth inhibition of WT strain, primary screen, mitochondrial fusion inhibitor project, WT and mutant strains, chemical genetic. mitochondrial fusion phenotypic screen. inhibition, % at 10 µM. 190,000 tested, 2.1% active. AID 1362, 2008; in the data active means inhibition above about 58%; tested in S. cerevisiae
# G6PDH counter: L. mesenteroides G6PDH inhibitors, counter-screen for G6PDH-coupled screening assays, biochemical, Leuconostoc mesenteroides enzyme; glucose-6-phosphate dehydrogenase [Leuconostoc mesenteroides]; Purified L. mesenteroides G6PDH, diaphorase/resazurin coupled fluorescence, 45 min; inhibition, % at 5 µM; 200,000 tested, 0.12% active; AID 1020, 2008
# Diaphorase inh: diaphorase inhibitors and chemical oxidizers, primary screen, counter-screen for diaphorase-coupled primary assays, biochemical, uHTS, resorufin fluorescence | diaphorase resazurin-to-resorufin fluorescence, NADH, 16 min; bacterial (C. kluyveri) enzyme, not human | inhibition, % at 20 µM | 190,000 tested, 0.69% active | AID 1217, 2008;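 active means primary screen inhibition at 20 µM above a set limit, cut at about 50% in these data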;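 further: plate controls were DMSO with full reaction for no effect and wells lacking NADH for full effect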
#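 material = Clostridium kluyveri diaphorase enzyme | amount = 0.14 U/mL diaphorase, enzyme working solution | schedule = incubation 16 min, room temperature | detection = fluorescence of resorufin formed from resazurin, Ex 544/Em 590 nm | benchmarks = positive control minus NADH, DMSO neutral control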
# Diaphorase act: compounds boosting diaphorase resazurin reduction – biochemical, uHTS, resorufin fluorescence, counter-screen for diaphorase-coupled primary assays, primary screen; Diaphorase/resazurin coupled assay, 16 min; stronger effect = higher value; 1 = vehicle wells, 0 = NADH-free wells; activation factor at 20 µM; 190,000 tested, 0.005% active; AID 1229, 2008;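 active means diaphorase activity raised at least twofold by the compound at 20 µM; inactive means activation factor below 2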
#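 Assay system: Purified diaphorase enzyme from Clostridium kluyveri | Amount: Enzyme 0.07 U/mL final | Dosing: Compound 20 µM once, DMSO 1% | Timing: 16 min reaction at room temperature | Detection: Fluorescence, excitation 544 nm and emission 590 nm | Evaluation: Higher resorufin formation from activation or reduction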
# * hit, by the source's call; . = no result shown. Compounds with a hit are over-represented: about 11% of the library has one in this group of screens. Unless noted, no stated cut-off is given here; in the data, active means inhibition above about 50%; inactive means the rest.
SMILES,L major viab,WT yeast gro inh,G6PDH counter,Diaphorase inh,Diaphorase act
COc1ccc(C=O)cc1CSc1nnc(COc2cccc3cccnc23)o1,-2.3,66.6*,9.0,1.7,1
CCOC(=O)c1c(-c2cccs2)csc1NC(=O)C(C)(C)C,6.8,59.7*,2.5,3.7,1
Cc1cccc(Cn2ncc(Cl)c(Cl)c2=O)c1,62.1*,11.9,-1.0,16.2,0.8
CC(=O)c1ccc(N2CCN(C(=O)Nc3ccc(Cl)cc3)CC2)cc1,13.7,15.8,-2.1,-6.5,1.1
CCCCCCCCNC(=O)c1cccnc1SCC(=O)Nc1ccc(OC)cc1OC,85.9*,27.6,-14.0,-12.3,1.1
COc1cccc(Oc2ccc(C(F)(F)F)cc2N)c1,-2.7,24.0,-9.2,12.9,0.9
CCN1C/C(=C/c2ccc(OC)c(O)c2)C(=O)/C(=C/c2ccc(OC)c(O)c2)C1,100.4*,-17.3,7.3,3.4,1
CCc1cccc(CC)c1-n1c(SCC(=O)c2c(N)n(C)c(=O)n(C)c2=O)nnc1-c1cccnc1,-10.1,-14.0,15.2,14.0,0.9
O=C(N/N=C/c1ccc(Cl)cc1)c1sccc1OCc1ccc(F)cc1,85.1*,3.7,-63.5,18.5,0.8
COc1ccc(NC(=S)N(CCCN2CCCC2)Cc2ccco2)cc1,14.2,13.1,0.4,6.7,0.9
Oc1ccc(Nc2nc(-c3ccc4ccccc4c3)cs2)cc1,6.2,58.2,2.4,10.0,0.9
COC(=O)c1sc2nc(CN3CCN(c4cccc(C(F)(F)F)c4)CC3)[nH]c(=O)c2c1C,-5.0,8.1,-16.4,-2.6,1
Cc1nn(-c2ccccc2)c(C)c1C(=O)OCC(=O)Nc1ccc2c(c1)OCO2,3.3,-4.6,6.0,16.5,0.8
Cc1c(Cl)cccc1NC(=S)N(CCCN1CCOCC1)Cc1ccco1,32.3,-7.9,-0.3,1.8,1
COc1cc2cc3c(N)c(C(=O)NCc4ccco4)sc3nc2cc1OC,80.5*,4.5,10.4,31.2,0.7
COc1ccc(CCNC(=O)CSc2nc3[nH]ncc3c(=O)n2-c2ccc(Cl)cc2Cl)cc1OC,3.0,-2.2,1.6,73.4*,0.3
OC(COCc1ccccc1)CN1CCN(Cc2ccc3c(c2)OCO3)CC1 (centres undefined),89.8*,0.2,5.1,12.9,0.9
CCCCN(C(=O)CSc1cc(C)c2ccc(OC)cc2n1)c1c(N)n(Cc2ccccc2)c(=O)[nH]c1=O,-0.5,17.9,4.1,15.3,0.8
CCn1c(SCc2ccc(C#N)cc2)nnc1-c1cccc(Cl)c1,0.8,6.1,1.9,10.8,0.9
Cc1cc(/C=C2/SC(=S)N(c3ccc([N+](=O)[O-])cc3)C2=O)c(C)n1-c1cccnc1,91.0*,5.6,-3.7,6.7,0.9
COc1ccc(NC(=O)/C(C#N)=C/c2c(C)nn(-c3ccc(F)cc3)c2Cl)cc1Cl,95.6*,3.7,3.4,-0.3,1
CC(=O)/C=C1\N(C)c2ccc(C)cc2C1(C)C,90.7*,-2.5,3.7,12.4,0.9
CC(=O)N1N=C2/C(=C/c3ccccc3)CCCC2C1c1ccccc1 (centres undefined),96.9*,43.6,18.7,-11.5,1.1
CCOC(=O)C1(Cc2ccc(Cl)cc2)CCN(C(=O)CCc2ccncc2)CC1,25.8,20.1,14.2,6.0,0.9
COc1ccc([N+](=O)[O-])cc1NC(=O)Cc1ccc(C)cc1,57.8*,-13.8,11.3,4.5,1
SMILES,L major viab,WT yeast gro inh,G6PDH counter,Diaphorase inh,Diaphorase act
C/C(=N\NC(=O)c1cc(-c2cccs2)nc2ccccc12)c1ccccn1,100.3*,38.3,-1.5,7.9,0.9
Oc1[nH]c2ccccc2c1N=Nc1nc2ccccc2s1,-1.3,12.1,0.8,13.3,0.9
COc1ccccc1/C=C/CN1CCCC(CCC(=O)NCc2ccccc2F)C1 (centres undefined),37.3,12.7,15.3,8.7,0.9
CC(C)Cn1c(/C=N/Nc2nc3ccccc3[nH]2)nc2ccccc21,100.3*,59.6*,-25.8,9.4,0.9
Cc1cc(CN(C)C)c(O)c(C2(C)CCCCC2)c1,3.4,-4.1,-3.5,11.9,0.9
O=C(NC(=S)N1CCN(c2ccc([N+](=O)[O-])cc2)CC1)c1ccccc1F,-7.1,1.2,1.1,14.7,0.9
CCCC(=O)OCC(=O)Nc1ccc2c(c1)OCO2,3.2,-10.3,3.8,2.2,1
COc1ccc(/C=C/C(=O)c2ccc3ccccc3c2O)cc1CN1CCOCC1,33.6,12.4,-3.8,-0.3,1
CC(C)CCc1noc(CN2CCN(c3ccc(Cl)cn3)CC2)n1,-2.9,31.5,11.7,8.8,0.9
Nc1c(C(=O)c2ccccc2O)cnn1-c1ccc(S(=O)(=O)N2CCOCC2)cc1[N+](=O)[O-],-4.2,11.4,4.2,27.4,0.7
CN(C)S(=O)(=O)c1ccc(NC(=O)Cc2ccc(S(=O)(=O)N3CCOCC3)s2)cc1,-2.9,6.9,4.2,0.0,1
Nn1c(SCC(=O)N2CCc3ccccc3C2)nnc1-c1cccs1,0.7,2.2,1.8,11.1,0.9
COc1cc(CNCc2ccco2)ccc1OCc1ccccc1,99.6*,-10.9,-0.4,1.5,1
CCOC(=O)Cc1c(Sc2ccccc2)c2cc(C)ccc2n1C,-0.3,68.0*,-11.9,19.1,0.8
CCOC(=O)c1sc(NC(=O)Nc2ccc(Cl)cc2)cc1C,89.5*,84.6*,-59.6,5.7,0.9
COc1ccc(Br)c(C(=O)NC2CCCC2)c1,17.3,3.6,4.8,11.4,0.9
COC1(C)CC2C(CC1OC(=O)c1cc([N+](=O)[O-])cc([N+](=O)[O-])c1)C2(C)C (centres undefined),100.3*,75.7*,-4.4,0.0,1
CCCCCCc1ccc(OCC(=O)O)cc1OCC(=O)O,-3.6,9.2,6.2,5.3,0.9
CCOc1cccc(C(=O)NC(c2ccccc2)C(C)C)c1 (centres undefined),57.0*,6.0,20.8,14.9,0.9
CCc1ccccc1N(CC(=O)NCc1ccco1)C(=O)c1snc(C(N)=O)c1N,62.3*,10.5,4.4,17.2,0.8
Cc1ccc(/C=N/N2CCN(c3ccccc3)CC2)cc1,-1.3,-12.2,14.4,-23.1,1.2
CN(C)c1ccc(NS(=O)(=O)c2cc(Cl)ccc2Cl)cc1,63.6*,-7.0,-2.4,31.2,0.7
O=C(Cc1ccccc1[N+](=O)[O-])NCCCN1CCOCC1,-0.2,-9.7,1.2,4.0,1
CCn1c(SCC(=O)c2c[nH]c3ccccc23)nnc1-c1cccs1,0.3,-4.2,-43.6,12.0,0.9

# Screens as filed in PubChem BioAssay.
